In ChEMBL document CHEMBL5634162, “Cyclohexylalanine-Containing α-Helical Amphipathic Peptide Targets Cardiolipin, Rescuing Mitochondrial Dysfunction in Kidney Injury” (J Med Chem, 2024) one finds inhibition, Activity and Drug uptake data, which are given here for one molecule.

The subject of series [1] is Epithelial cell. As to the kind of experiment: Inhibition of H2O2-induced apoptosis in human tubular epithelial cells at 10 to 100 nM by Annexin V-FITC/PI staining based flow cytometry. To be noted: dose 10-100 nM. Format: functional. The procedure, abridged:
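hTECs exposed to H2O2 0.5 mM; annexin V-FITC/propidium iodide staining 15 min at room temperature in the dark, apoptosis and necrosis percentages by flow cytometry.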

Series [2] deals with HeLa. The series is described as follows: Induction of antimycin A-reduced ATP production in human HeLa cells incubated for 3 hrs followed by antimycin A addition measured after 3 hrs by luminescence based analysis. The following applies: dose 10-20 nM, time 6.0 hrs. It is filed as functional, cell-based. The essentials: (§1)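 Cellular ATP measured by luminescence with an ATP detection kit after peptide pretreatment.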

The subject of series [3] is Mus musculus. As to the kind of experiment: Protection against colistin-induced nephrotoxicity in C57BL/6 mouse model assessed as reduction in acute tubular necrosis at 1 mg/kg, ip administered once every other day measured after 7 days by […] analysis. It is filed as functional, organism-based. To be noted: time 7.0 day. The procedure, abridged: (§2)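 Male C57BL/6 mice, 7 weeks: colistin 20 mg/kg sc daily for 7 days, peptide 1 mg/kg ip once every other day, n = 5 per group. Day-7 kidney sections, citrate antigen retrieval, immunohistochemistry with HRP polymer secondary and hematoxylin counterstain; PAS and Masson's trichrome for damage.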

The subject of series [4] is Lipid bilayer. The series is described as follows: Binding affinity to cardiolipin-rich POPC/POPE by SPR analysis. In general terms: SPR reads the build-up and loss of mass on a sensor chip optically.
Series [5] concerns Mus musculus. The series is described as follows: Protection against colistin-induced nephrotoxicity in C57BL/6 mouse model assessed as reduction in cyt C level at 1 mg/kg, ip administered once every other day measured after 7 days by IHC analysis. Format: functional, organism-based. The following applies: time 7.0 day. The essentials:
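Seven-week-old male C57BL/6 mice got colistin 20 mg/kg SC daily for 7 days plus peptide 1 mg/kg intraperitoneally every other day; groups of n = 5 (control, colistin, colistin + peptide). Kidneys were taken at day 7. Cytochrome C was detected by immunohistochemistry (citrate antigen retrieval, HRP-polymer detection, hematoxylin counterstain). Sections were also stained with PAS and Masson's trichrome to score histologic damage and fibrosis.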

Series [6] concerns Mus musculus. The series is described as follows: Protection against […] C57BL/6 mouse model assessed as decrease in serum creatinine level at 1 mg/kg, ip measured after 23 hrs. It is filed as functional, organism-based.
A short description of series [7]: Drug uptake in human HeLa cells at 100 nM incubated for 3 hrs in presence of M-beta-CD by FACS analysis. Format: ADME, cell-based. To be noted: 0.1 µM. The procedure, abridged: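 HeLa cells pretreated 30 min with the endocytosis inhibitor (methyl-β-cyclodextrin for cholesterol depletion), then given 100 nM TAMRA-labelled peptide for 3 h and analysed by FACS.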
(In general: A flow cytometer gives signals particle by particle.)

Series [8] in a line: Drug uptake in mitochondria of human HeLa cells transfected with Drp1-eGFP at 100 nM incubated for 3 hrs by confocal microscopy. It is filed as ADME. The following applies: 0.1 µM.
Series [9] can be described thus: Drug uptake in CCCP-damaged mitochondria of human HeLa cells at 100 nM incubated for 3 hrs by MitoTracker probe based assay. Format: ADME. To be noted: 0.1 µM. The essentials:
(§3)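 HeLa cells given TAMRA-labelled peptide 100 nM for 3 h with MitoTracker staining; mitochondria damaged with 20 μM CCCP (30 min) or by CCCP during time-lapse confocal imaging. Red/green Pearson r calculated.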

Series [10] concerns Mus musculus. The series is described as follows: Protection against […] C57BL/6 mouse model assessed as reduction in cast formation at 1 mg/kg, ip administered thrice a week prior to induction of bilateral ischemia-reperfusion injury measured after 6 days by IHC analysis. The following applies: time 6.0 day. It is filed as functional, organism-based.

Series [11] deals with Mitochondria. The series is described as follows: Inhibition of CCCP -induced mitochondrial ROS generation in human HeLa cells incubated for 190 mins followed by CCCP addition measured after 90 mins by MitoSOX probe based analysis. Format: functional. The following applies: dose 5-20 nM. The essentials:
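HeLa cells seeded, stained 24 h later with MitoSOX 5 μM for 10 min, washed, HBSS, read on plate reader at 37 °C (Ex/Em 510/580 nm).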

The test system of series [12] is Mus musculus. The series is described as follows: Protection against colistin-induced nephrotoxicity in C57BL/6 mouse model assessed as appearance of compact cristae in mitochondria of kidney at 1 mg/kg, ip administered once every other day measured after 7 days by TEM analysis. Format: functional, organism-based. To be noted: time 7.0 day. The essentials:
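Male C57BL/6 mice, 7 weeks, given colistin 20 mg/kg sc daily for 7 days with peptide 1 mg/kg ip once every other day, n = 5 per group; kidney mitochondria examined by TEM.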

The test system of series [13] is Mus musculus. As to the kind of experiment: Protection against colistin-induced nephrotoxicity in C57BL/6 mouse model assessed as reduction in P-21 level at 1 mg/kg, ip administered once every other day measured after 7 days by IHC analysis. Format: functional, organism-based. The following applies: time 7.0 day. The procedure, abridged:
as §2

Series [14] deals with Epithelial cell. The series is described as follows: Inhibition of H2O2-induced intracellular ROS level in human tubular epithelial cells at 20 to 60 nM pretreated for 3 hrs followed by H2O2 addition measured after 30 mins by H2DCFDA staining based analysis. It is filed as functional. To be noted: dose 20-60 nM. The essentials:
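hTECs seeded, 24 h later given peptide 3 h, then H2O2 1 mM for 30 min; H2DCFDA 25 μM for 30 min, washed, read in HBSS on plate reader at 37 °C (Ex/Em 485/535 nm).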

Series [15] concerns Mus musculus. The series is described as follows: Protection against […] C57BL/6 mouse model assessed as increase in IL-10 mRNA level at 1 mg/kg, ip administered thrice a week prior to induction of bilateral ischemia-reperfusion injury measured after 6 days by qPCR analysis. Format: functional, organism-based. The following applies: time 6.0 day.

The subject of series [16] is Epithelial cell. As to the kind of experiment: Reversal of H2O2-induced IL-18 mRNA level in human tubular epithelial cells at 10 to 100 nM by qPCR analysis. It is filed as functional, cell-based. To be noted: dose 10-100 nM. In general terms: In qPCR the cycle at which signal appears reflects the starting amount.
Series [17] can be described thus: Drug localization in H2O2-damaged mitochondria of human tubular epithelial cells pretreated for 3 hrs followed by H2O2 addition measured after 30 mins by fluorescence based analysis. Format: ADME. To be noted: epithelial cell, time 3.5 hrs.
For series [18], the system named is HeLa. As to the kind of experiment: Induction of CCCP-reduced ATP production in human HeLa cells incubated for 3 hrs followed by CCCP addition measured after 1 hr by luminescence based analysis. It is filed as functional, cell-based. The following applies: dose 5-20 nM, time 4.0 hrs. The procedure, abridged:
as §1

Series [19] relates to Epithelial cell. The series is described as follows: Reversal of H2O2-induced mitochondrial dysfunction in human tubular epithelial cells assessed as increase in glycolytic PER level measured for 40 to 60 mins by Seahorse assay. It is filed as functional, cell-based. To be noted: dose 10-50 nM, time 40-60 min. The essentials:
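hTECs were exposed to H2O2 with peptide at 10 or 50 nM (n = 6 per group), then run on a Seahorse XFe96. OCR was read after sequential 2 μM oligomycin, 1 μM FCCP, and 0.5 μM rotenone/antimycin A. ECAR was read after 10 mM glucose, 1 μM oligomycin and 50 mM 2-DG. Glycolytic proton efflux rate was taken as glycoATP production rate.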

Series [20] can be described thus: Drug uptake in CCCP-damaged mitochondria of human HeLa cells at 100 nM by MitoTracker probe based assay. It is filed as ADME. The following applies: 16 min, 0.1 µM, TDE = time-dependent effect. The procedure, abridged: as §3
For series [21], the system named is HeLa. As to the kind of experiment: Cytoprotective activity against CCCP-induced cell death in human HeLa cells assessed as increase in cell survival measured for 4 hrs by fluorescence based analysis. Format: functional.
Series [22] in a line: Toxicity in C57BL/6 mouse model of colistin-induced nephrotoxicity assessed as animal survival at 1 mg/kg, ip administered once every other day measured for 7 days. It is filed as organism-based. The following applies: in vivo, 168 h, time 7 day. The essentials:
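Male C57BL/6 mice got colistin 20 mg/kg SC daily for 7 days, with peptide 1 mg/kg intraperitoneally every other day; groups of n = 5. Survival was tracked by Kaplan–Meier and compared by log-rank (Mantel–Cox) test.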

Series [23] has as its system Mus musculus. The series is described as follows: Protection against […] C57BL/6 mouse model assessed as increase in NQO-1 mRNA level at 1 mg/kg, ip administered thrice a week prior to induction of bilateral ischemia-reperfusion injury measured after 6 days by qPCR analysis. Format: functional, organism-based. The following applies: time 6.0 day.

Each structure is given as a SMILES string. The source made the active and inactive calls. No cut-off for these calls is given here. Where a SMILES comes first, the peptide text is derived from it. Bridges are numbered along the chain shown (N, C = ends). Roman numbers before positions name the chains, in order. [ ]: non-standard residue; d: D form. The star is where a group is joined. 5TAMRA = CN(C)c1ccc2c(c1)Oc1cc(N(C)C)ccc1C21OC(=O)c2cc(C(=O)*)ccc21; Cha = N[C@@H](CC1CCCCC1)C(=O)O

`CC(=O)N[C@@H](CC1CCCCC1)C(=O)N[C@H]1CSSC[C@@H](C(=O)N[C@@H](CCCNC(=N)N)C(N)=O)NC(=O)[C@H](CC2CCCCC2)NC(=O)[C@H](CCCNC(=N)N)NC(=O)[C@H](CCCNC(=N)N)NC(=O)[C@H](CC2CCCCC2)NC(=O)[C@H](CC(C)C)NC(=O)[C@H](CCCNC(=N)N)NC(=O)[C@@H](NC(=O)[C@H](CC2CCCCC2)NC(=O)c2ccc3c(c2)C(=O)OC32c3ccc(N(C)C)cc3Oc3cc(N(C)C)ccc32)CSSC[C@@H](C(=O)N[C@@H](CCCNC(=N)N)C(N)=O)NC(=O)[C@H](CC2CCCCC2)NC(=O)[C@H](CCCNC(=N)N)NC(=O)[C@H](CCCNC(=N)N)NC(=O)[C@H](CC2CCCCC2)NC(=O)[C@H](CC(C)C)NC(=O)[C@H](CCCNC(=N)N)NC1=O` (I: Ac-[Cha]CRL[Cha]RR[Cha]CR-NH2 / II: 5TAMRA-[Cha]CRL[Cha]RR[Cha]CR-NH2; disulfide I:2-II:9, I:9-II:2): the inhibition entry in [1] and in [14] was “Active” in each case. In addition, the Activity entry in series [2] was “Dose-Dependent Effect”; in [18], “Dose-Dependent Effect”; in series [19] it was “Dose-Dependent Effect”; in series [22] it was “Non-Toxic”. For the same molecule, the result in series [3], in series [4], in series [5], in series [6], in series [10] and in series [12] was Active. Besides, the outcome in series [13], in [15], in series [16], in series [21] and in [23] was Active. For the same molecule, the Drug uptake result in series [7] is “Not Active”; in [8], “Active”; in series [9] it was “Active”; in series [17], “Active”; in [20], “Tde”. For the same molecule, in [11], the inhibition entry is “Dose-Dependent Effect”.
